{
  "source": "ChEMBL document CHEMBL5678802",
  "about": "“Small-molecule p21-activated kinase inhibitor PF-3758309 is a potent inhibitor of oncogenic signaling and tumor growth” (Proc Natl Acad Sci U S A, 2010)",
  "key": {"SW-620": {"system": "SW-620", "assay": "Antiproliferative activity against human SW620 cells assessed as inhibition of cell proliferation incubated for 3 days by CellTiter-Glo Luminescent Cell Viability Assay", "assay_type": "functional, cell-based", "settings": "SW-620, 72 h", "how_it_was_run": "(§1)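 Cells of each line were plated in 384-well plates on day 1 and exposed to compound from day 2 for 3 days. On day 5 all medium was aspirated. Viable cell number was read by CellTiter-Glo luminescence, which quantifies cellular ATP.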"}, "HCC827": {"system": "HCC827", "assay": "Antiproliferative activity against human HCC827 cells assessed as inhibition of cell proliferation incubated for 3 days by CellTiter-Glo Luminescent Cell Viability Assay", "assay_type": "functional, cell-based", "settings": "HCC827, 72 h", "how_it_was_run": "(§2)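 Cancer cell lines seeded in 384-well plates on day 1; compound added on day 2 and left for 3 days. On day 5 all medium was aspirated, and viable cells were quantified by CellTiter-Glo luminescence, which measures cellular ATP. Dose-dependent effects on proliferation were determined.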"}, "NCI-H1755": {"system": "NCI-H1755", "assay": "Antiproliferative activity against human NCI-H1755 cells assessed as inhibition of cell proliferation incubated for 3 days by CellTiter-Glo Luminescent Cell Viability Assay", "assay_type": "functional, cell-based", "settings": "NCI-H1755, 72 h", "how_it_was_run": "as §1"}, "NCI-H1651": {"system": "NCI-H1651", "assay": "Antiproliferative activity against human NCI-H1651 cells assessed as inhibition of cell proliferation incubated for 3 days by CellTiter-Glo Luminescent Cell Viability Assay", "assay_type": "functional, cell-based", "settings": "NCI-H1651, 72 h", "how_it_was_run": "as §2"}, "NCI-H1573 [1]": {"system": "NCI-H1573", "assay": "Antiproliferative activity against human NCI-H1573 cells assessed as inhibition of cell proliferation incubated for 3 days by CellTiter-Glo Luminescent Cell Viability Assay", "assay_type": "functional, cell-based", "settings": "NCI-H1573, 72 h", "how_it_was_run": "as §2"}, "Calu-1": {"system": "Calu-1", "assay": "Antiproliferative activity against human Calu-1 cells assessed as inhibition of cell proliferation incubated for 3 days by CellTiter-Glo Luminescent Cell Viability Assay", "assay_type": "functional, cell-based", "settings": "Calu-1, 72 h", "how_it_was_run": "as §2"}, "PSN1": {"system": "PSN1", "assay": "Antiproliferative activity against human PSN1 cells assessed as inhibition of cell proliferation incubated for 3 days by CellTiter-Glo Luminescent Cell Viability Assay", "assay_type": "functional, cell-based", "settings": "PSN1, 72 h", "how_it_was_run": "as §1"}, "BXPC-3": {"system": "BXPC-3", "assay": "Antiproliferative activity against human BXPC-3 cells assessed as inhibition of cell proliferation incubated for 3 days by CellTiter-Glo Luminescent Cell Viability Assay", "assay_type": "functional, cell-based", "settings": "BXPC-3, 72 h", "how_it_was_run": "as §2"}, "HuP-T4": {"system": "HuP-T4", "assay": "Antiproliferative activity against human HuP-T4 cells assessed as inhibition of cell proliferation incubated for 3 days by CellTiter-Glo Luminescent Cell Viability Assay", "assay_type": "functional, cell-based", "settings": "HuP-T4, 72 h", "how_it_was_run": "as §2"}, "SU.86.86": {"system": "SU.86.86", "assay": "Antiproliferative activity against human SU-86-86 cells assessed as inhibition of cell proliferation incubated for 3 days by CellTiter-Glo Luminescent Cell Viability Assay", "assay_type": "functional, cell-based", "settings": "SU.86.86, 72 h", "how_it_was_run": "as §1"}, "ASPC1": {"system": "ASPC1", "assay": "Antiproliferative activity against human ASPC1 cells assessed as inhibition of cell proliferation incubated for 3 days by CellTiter-Glo Luminescent Cell Viability Assay", "assay_type": "functional, cell-based", "settings": "ASPC1, 72 h", "how_it_was_run": "as §2"}, "NCI-H1573 [2]": {"system": "NCI-H1573", "assay": "Inhibition of anchorage independent cell growth in human NCI-H1573 cells incubated for 6 days by Alamar blue reagent based fluorescence plate reader analysis", "assay_type": "functional", "settings": "NCI-H1573, 144 h"}, "NCI-H1993": {"system": "NCI-H1993", "assay": "Inhibition of anchorage independent cell growth in human NCI-H1993 cells incubated for 6 days by Alamar blue reagent based fluorescence plate reader analysis", "assay_type": "functional", "settings": "NCI-H1993, 144 h"}, "NCI-H2087": {"system": "NCI-H2087", "assay": "Inhibition of anchorage independent cell growth in human NCI-H2087 cells incubated for 6 days by Alamar blue reagent based fluorescence plate reader analysis", "assay_type": "functional", "settings": "NCI-H2087, 144 h"}, "NCI-H2170": {"system": "NCI-H2170", "assay": "Inhibition of anchorage independent cell growth in human NCI-H2170 cells incubated for 6 days by Alamar blue reagent based fluorescence plate reader analysis", "assay_type": "functional", "settings": "NCI-H2170, 144 h"}, "HCC70": {"system": "HCC70", "assay": "Antiproliferative activity against human HCC70 cells assessed as inhibition of cell proliferation incubated for 3 days by CellTiter-Glo Luminescent Cell Viability Assay", "assay_type": "functional, cell-based", "settings": "HCC70, 72 h", "how_it_was_run": "as §2"}, "Hs-578T": {"system": "Hs-578T", "assay": "Antiproliferative activity against human Hs-578T cells assessed as inhibition of cell proliferation incubated for 3 days by CellTiter-Glo Luminescent Cell Viability Assay", "assay_type": "functional, cell-based", "settings": "72 h", "how_it_was_run": "as §2"}, "HCT-116 [3]": {"system": "HCT-116", "assay": "Antitumor activity against human HCT-116 cells xenografted in nude mouse assessed as unbound drug concentration for inhibition of tumor growth at 0.12 to 3.3 mg/kg administered via pump for 9 days", "assay_type": "functional", "settings": "dose 0.12-3.3 mg/kg; time 9 day"}, "HCT-116 [4]": {"system": "HCT-116", "assay": "Inhibition of anchorage independent cell growth in human HCT-116 cells incubated for 6 days by Alamar blue reagent based fluorescence plate reader analysis", "assay_type": "functional", "settings": "HCT-116, 144 h"}, "[5]": {"molecular_target": "Proto-oncogene tyrosine-protein kinase Src (Homo sapiens, UniProt P12931)", "sequence (P12931 2-536 limits assumed)": "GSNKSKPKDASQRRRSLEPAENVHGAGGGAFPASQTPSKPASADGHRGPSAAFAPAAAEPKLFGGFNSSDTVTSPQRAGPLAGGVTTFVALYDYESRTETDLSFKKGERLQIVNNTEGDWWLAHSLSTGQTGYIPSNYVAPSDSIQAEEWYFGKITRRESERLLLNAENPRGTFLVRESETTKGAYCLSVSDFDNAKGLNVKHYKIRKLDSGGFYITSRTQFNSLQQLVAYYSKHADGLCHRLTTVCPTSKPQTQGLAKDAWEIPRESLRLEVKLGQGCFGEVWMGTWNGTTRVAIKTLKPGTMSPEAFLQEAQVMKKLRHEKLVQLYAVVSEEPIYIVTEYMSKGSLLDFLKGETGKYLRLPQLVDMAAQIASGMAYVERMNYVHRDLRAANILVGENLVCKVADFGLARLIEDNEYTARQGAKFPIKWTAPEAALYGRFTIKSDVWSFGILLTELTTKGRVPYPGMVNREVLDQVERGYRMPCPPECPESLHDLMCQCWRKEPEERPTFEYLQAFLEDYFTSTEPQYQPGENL", "assay": "Inhibition of human SRC in presence of ATP relative to control", "settings": "concentration not given here"}, "[6]": {"molecular_target": "Ribosomal protein S6 kinase alpha-3 (Homo sapiens, UniProt P51812)", "sequence (P51812 whole entry)": "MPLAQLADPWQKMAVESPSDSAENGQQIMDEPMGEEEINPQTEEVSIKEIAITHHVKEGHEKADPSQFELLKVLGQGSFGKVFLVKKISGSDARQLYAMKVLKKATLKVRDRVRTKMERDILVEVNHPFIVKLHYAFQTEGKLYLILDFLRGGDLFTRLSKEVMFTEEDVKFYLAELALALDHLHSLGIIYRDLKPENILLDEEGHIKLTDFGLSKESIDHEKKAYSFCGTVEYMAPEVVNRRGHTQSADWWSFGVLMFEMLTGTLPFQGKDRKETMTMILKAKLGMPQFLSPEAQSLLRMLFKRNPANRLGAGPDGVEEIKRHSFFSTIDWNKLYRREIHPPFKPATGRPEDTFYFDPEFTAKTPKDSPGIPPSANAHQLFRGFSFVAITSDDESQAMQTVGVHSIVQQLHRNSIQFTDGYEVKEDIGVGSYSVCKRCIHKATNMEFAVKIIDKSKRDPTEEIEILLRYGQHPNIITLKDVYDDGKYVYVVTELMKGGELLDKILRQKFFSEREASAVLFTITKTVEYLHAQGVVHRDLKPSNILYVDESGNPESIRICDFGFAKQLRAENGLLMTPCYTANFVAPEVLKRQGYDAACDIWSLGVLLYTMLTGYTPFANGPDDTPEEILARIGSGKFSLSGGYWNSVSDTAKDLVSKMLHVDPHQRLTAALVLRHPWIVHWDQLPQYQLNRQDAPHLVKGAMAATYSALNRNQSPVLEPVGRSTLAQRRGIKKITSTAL", "assay": "Inhibition of human RSK2 assessed as inhibition constant in presence of ATP"}, "[7]": {"molecular_target": "Tyrosine-protein kinase Yes (Homo sapiens, UniProt P07947)", "sequence (P07947 whole entry)": "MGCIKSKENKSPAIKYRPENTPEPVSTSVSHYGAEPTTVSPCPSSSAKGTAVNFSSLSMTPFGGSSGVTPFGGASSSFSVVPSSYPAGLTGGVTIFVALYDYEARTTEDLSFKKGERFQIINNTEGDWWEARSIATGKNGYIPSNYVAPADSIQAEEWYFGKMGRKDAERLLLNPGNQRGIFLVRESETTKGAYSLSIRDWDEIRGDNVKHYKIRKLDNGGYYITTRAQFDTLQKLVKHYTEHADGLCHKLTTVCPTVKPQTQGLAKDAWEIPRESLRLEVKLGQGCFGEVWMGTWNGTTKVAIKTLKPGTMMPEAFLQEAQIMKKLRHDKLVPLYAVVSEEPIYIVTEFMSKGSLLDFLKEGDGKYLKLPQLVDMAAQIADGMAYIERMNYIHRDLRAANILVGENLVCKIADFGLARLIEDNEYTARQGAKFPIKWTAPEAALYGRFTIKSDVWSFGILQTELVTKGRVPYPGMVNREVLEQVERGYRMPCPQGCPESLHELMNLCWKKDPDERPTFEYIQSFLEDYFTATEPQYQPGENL", "assay": "Inhibition of human YES1 in presence of ATP"}, "[8]": {"molecular_target": "Tyrosine-protein kinase Fyn (Homo sapiens, UniProt P06241)", "sequence (P06241 whole entry)": "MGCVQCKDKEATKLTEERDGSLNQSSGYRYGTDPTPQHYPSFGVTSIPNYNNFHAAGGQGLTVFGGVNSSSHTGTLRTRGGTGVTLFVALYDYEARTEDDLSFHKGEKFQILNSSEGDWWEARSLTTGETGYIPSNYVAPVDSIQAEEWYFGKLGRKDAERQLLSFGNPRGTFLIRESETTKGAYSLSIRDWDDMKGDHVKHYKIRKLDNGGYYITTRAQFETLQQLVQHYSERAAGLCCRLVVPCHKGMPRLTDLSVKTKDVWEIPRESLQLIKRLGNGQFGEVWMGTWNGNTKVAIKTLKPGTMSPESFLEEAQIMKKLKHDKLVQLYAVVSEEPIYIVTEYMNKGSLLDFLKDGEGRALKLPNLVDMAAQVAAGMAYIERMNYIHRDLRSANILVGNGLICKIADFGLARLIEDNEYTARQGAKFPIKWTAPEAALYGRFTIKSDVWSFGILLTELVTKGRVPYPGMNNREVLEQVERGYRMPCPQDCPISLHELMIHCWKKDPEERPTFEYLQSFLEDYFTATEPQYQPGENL", "assay": "Inhibition of human FYN in presence of ATP"}, "[9]": {"molecular_target": "RAC-gamma serine/threonine-protein kinase (Homo sapiens, UniProt Q9Y243)", "sequence (Q9Y243 whole entry)": "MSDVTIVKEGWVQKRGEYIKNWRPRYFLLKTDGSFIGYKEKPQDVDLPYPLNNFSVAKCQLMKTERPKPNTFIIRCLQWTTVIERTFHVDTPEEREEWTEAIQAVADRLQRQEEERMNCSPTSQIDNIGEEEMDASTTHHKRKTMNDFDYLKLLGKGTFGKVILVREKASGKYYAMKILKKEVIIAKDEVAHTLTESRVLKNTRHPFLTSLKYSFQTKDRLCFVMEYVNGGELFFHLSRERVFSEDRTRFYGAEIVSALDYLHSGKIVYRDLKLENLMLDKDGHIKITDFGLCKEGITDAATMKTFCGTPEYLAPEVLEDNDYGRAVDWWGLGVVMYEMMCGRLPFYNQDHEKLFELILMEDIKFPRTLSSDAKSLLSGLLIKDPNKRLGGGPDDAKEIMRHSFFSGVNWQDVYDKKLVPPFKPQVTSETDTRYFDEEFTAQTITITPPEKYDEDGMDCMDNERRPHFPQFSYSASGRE", "assay": "Inhibition of human AKT3 in presence of ATP by cellular assay"}, "[10]": {"molecular_target": "Tyrosine-protein kinase Fgr (Homo sapiens, UniProt P09769)", "sequence (P09769 whole entry)": "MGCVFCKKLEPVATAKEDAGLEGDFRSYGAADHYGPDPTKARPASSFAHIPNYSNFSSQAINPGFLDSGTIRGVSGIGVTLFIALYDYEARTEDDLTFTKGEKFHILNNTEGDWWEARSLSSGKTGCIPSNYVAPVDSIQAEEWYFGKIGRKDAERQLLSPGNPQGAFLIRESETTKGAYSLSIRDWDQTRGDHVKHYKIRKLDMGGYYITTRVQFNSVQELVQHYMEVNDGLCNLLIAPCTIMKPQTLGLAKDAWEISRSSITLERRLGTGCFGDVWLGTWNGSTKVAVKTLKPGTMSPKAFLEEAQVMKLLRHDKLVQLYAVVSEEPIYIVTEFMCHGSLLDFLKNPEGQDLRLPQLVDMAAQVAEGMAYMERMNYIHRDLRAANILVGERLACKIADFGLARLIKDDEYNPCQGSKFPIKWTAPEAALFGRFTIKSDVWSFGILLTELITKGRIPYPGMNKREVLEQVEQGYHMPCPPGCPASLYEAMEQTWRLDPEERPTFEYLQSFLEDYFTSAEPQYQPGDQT", "assay": "Inhibition of human FGR in presence of ATP by cellular assay"}, "[11]": {"assay": "Inhibition of YFP/YFP variant coding sequence fused ARF1/gamma-COP (unknown origin) expressed in HEK293 cells incubated for 8 to 24 hrs by fluorescence based analysis", "assay_type": "cell-based, Homo sapiens"}, "HCT-116 [12]": {"system": "HCT-116", "assay": "Downregulation of camptothecin-induced phospho-S474-PAK4 level in human HCT-116 cells at 1 uM preincubated with compound for 15 mins followed by camptothecin stimulation and measured after 20 hrs by Western blot analysis", "assay_type": "functional, cell-based", "settings": "time 20.25 hrs"}, "[13]": {"assay": "In vivo inhibition of PAK4 in nude mouse xenografted with human HCT-116 cells assessed as reduction in phosphorylated GEF-H1 level at 1.1 to 3.3 mg/kg, sc administered for 6 days by ELISA relative to control", "assay_type": "functional", "parameters": "scale not given: the % may be the effect or the level left", "settings": "dose 1.1-3.3 mg/kg, time 6 day"}, "HCT-116 [14]": {"system": "HCT-116", "assay": "Antitumor activity against human HCT-116 cells xenografted in nude mouse assessed as reduction in BAD phosphorylation at S112 residue at 15 to 150 mg/kg/day administered via pump for 18 hrs by Reverse-Phase protein array analysis", "assay_type": "functional, organism-based", "settings": "dose 15-150 mg/kg/day"}, "HCT-116 [15]": {"system": "HCT-116", "assay": "Antitumor activity against human HCT-116 cells xenografted in nude mouse assessed as reduction in AKT1 phosphorylation at S473 residue at 15 to 150 mg/kg/day administered via pump for 18 hrs by Reverse-Phase protein array analysis", "assay_type": "functional, organism-based", "settings": "dose 15-150 mg/kg/day"}},
  "note": "Active and inactive are the calls of the source. The rule behind the calls is not given here.",
  "data": [
    {"smiles": "Cc1nc(Nc2n[nH]c3c2CN(C(=O)N[C@H](CN(C)C)c2ccccc2)C3(C)C)c2sccc2n1", "note": "[PF-03758309]", "values": [
      {"measurement": "IC50", "setting": "SW-620", "value": 5.7, "unit": "nM"},
      {"measurement": "IC50", "setting": "HCC827", "value": 9.2, "unit": "nM"},
      {"measurement": "IC50", "setting": "NCI-H1755", "value": 15, "unit": "nM"},
      {"measurement": "IC50", "setting": "NCI-H1651", "value": 20, "unit": "nM"},
      {"measurement": "IC50", "setting": "NCI-H1573 [1]", "value": 22, "unit": "nM"},
      {"measurement": "IC50", "setting": "Calu-1", "value": 167, "unit": "nM"},
      {"measurement": "IC50", "setting": "PSN1", "value": 34, "unit": "nM"},
      {"measurement": "IC50", "setting": "BXPC-3", "value": 39, "unit": "nM"},
      {"measurement": "IC50", "setting": "HuP-T4", "value": 231, "unit": "nM"},
      {"measurement": "IC50", "setting": "SU.86.86", "value": 898, "unit": "nM"},
      {"measurement": "IC50", "setting": "ASPC1", "value": 1800, "unit": "nM"},
      {"measurement": "IC50", "setting": "NCI-H1573 [2]", "value": 2.37, "unit": "nM"},
      {"measurement": "IC50", "setting": "NCI-H1993", "value": 11.9, "unit": "nM"},
      {"measurement": "IC50", "setting": "NCI-H2087", "value": 1.36, "unit": "nM"},
      {"measurement": "IC50", "setting": "NCI-H2170", "value": 6.04, "unit": "nM"},
      {"measurement": "IC50", "setting": "HCC70", "value": 0.23, "unit": "nM"},
      {"measurement": "IC50", "setting": "Hs-578T", "value": 0.37, "unit": "nM"},
      {"measurement": "fIC50", "setting": "HCT-116 [3]", "value": 0.4, "unit": "nM"},
      {"measurement": "IC50", "setting": "HCT-116 [4]", "value": 0.24, "unit": "nM"},
      {"measurement": "inhibition", "setting": "[5]", "value": 96, "unit": "%"},
      {"measurement": "Ki", "setting": "[6]", "value": 5, "unit": "nM"},
      {"measurement": "IC50", "setting": "[7]", "value": 47, "unit": "nM"},
      {"measurement": "IC50", "setting": "[8]", "value": 46, "unit": "nM"},
      {"measurement": "IC50", "setting": "[9]", "value": 3600, "unit": "nM"},
      {"measurement": "IC50", "setting": "[10]", "value": 4680, "unit": "nM"},
      {"measurement": "IC50", "setting": "[11]", "value": 7.9, "unit": "nM"},
      {"measurement": "Activity", "setting": "HCT-116 [12]", "value": "Active"},
      {"measurement": "Activity", "setting": "[13]", "value": 54, "unit": "%"},
      {"measurement": "Activity", "setting": "HCT-116 [14]", "value": "Active"},
      {"measurement": "Activity", "setting": "HCT-116 [15]", "value": "Active"}
    ]}
  ]
}
